An excerpt weighted towards active compounds, which were near 2% of everything screened.
GPR7 antag: human neuropeptides B/W receptor 1 antagonism | GPR7-expressing cells, fluorescence antagonist assay | inhibition, % at 4.4 µM | 290,000 tested, 1.1% active | AID 1861; in the data active = inhibition above about 16%, passing the limit was not always enough;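 also: cells stimulated with the agonist NPW; 0% = agonist with vehicle and 100% = vehicle without agonist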
NS3 helicase inh: inhibitors of Hepatitis C virus NS3 helicase; NS3 helicase DNA unwinding, Cy5 molecular beacon fluorescence; inhibition, % at 10.9 µM; 290,000 tested, 0.56% active;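 active = inhibition above the mean of all tested compounds plus 3 SD, set per campaign, cut at about 35% in these data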;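 also: 0% = DMSO wells and 100% = thioflavine S control wells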
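System: HCV NS3 helicase fragment; control set: DMSO and thioflavine S; technique: Cy5 fluorescence at 0 and 60 min, beacon hairpin quenching; reagent: beacon DNA duplex substrate plus ATP; replicates: singlicate; schedule: 1 h reaction at 25 °C, ATP-initiated; medium: MOPS buffer pH 6.5 with MgCl2, DTT, Tween20, BSA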
EBNA-1 inh: blocks EBNA-1 binding to DNA. EBNA-1 DNA binding, fluorescence polarization. inhibition, % at 14.8 µM. 300,000 tested, 0.34% active; in the data active = inhibition above about 28%
DNA FID counter: displaces DNA intercalator in HCV helicase counter-screen; DNA fluorescent intercalator displacement, fluorescence; inhibition, % at 7.9 µM; 290,000 tested, 0.17% active; AID 1845; in the data active = inhibition above about 37%;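 also: 0% = vehicle and 100% = reference compound; higher means more ethidium bromide displaced from hairpin DNA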
ZTA counter: ZTA (EBV) inhibition in EBNA-1 counter-screen; P03206; ZTA-DNA binding, fluorescence polarization; inhibition, % at 11 µM; 320,000 tested, 0.15% active; in the data active = inhibition above about 33%
Target sequence (P03206 whole entry, looked up): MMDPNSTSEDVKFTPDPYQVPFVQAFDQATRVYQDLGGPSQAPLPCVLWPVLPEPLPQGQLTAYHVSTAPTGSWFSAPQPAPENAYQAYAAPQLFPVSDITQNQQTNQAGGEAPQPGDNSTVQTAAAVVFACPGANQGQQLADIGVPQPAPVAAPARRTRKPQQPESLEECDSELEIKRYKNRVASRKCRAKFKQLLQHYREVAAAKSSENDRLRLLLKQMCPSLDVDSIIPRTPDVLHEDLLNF
EBNA-1 inh conf: EBNA-1 (EBV) inhibition, confirmation. shares compounds with EBNA-1 inh. AID 2292. 830 tested, 35% active. inhibition, % at 14.8 µM. Recombinant EBNA-1 DBD, Cy5-DNA fluorescence polarization;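 active = mean inhibition across replicates above a set limit taken from the earlier primary screen, cut at about 28% in these data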;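 also: plate controls were EBNA-1 protein with DMSO for no effect and wells lacking EBNA-1 for full effect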
ZTA counter trip: blocks Epstein-Barr virus ZTA in triplicate, EBNA-1 counter-screen. inhibition, % at 11.1 µM. AID 2328. Zta-ZRE DNA binding, Cy5 fluorescence polarization. 830 tested, under 10 active. shares compounds with EBNA-1 inh;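 active = mean inhibition over triplicates above a set limit taken from the primary EBNA-1 screen, cut at about 37% in these data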;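 also: purified full length Zta protein with Cy5 labeled ZRE DNA probe; 0% = Zta with DMSO and 100% = wells lacking Zta protein; inhibitors lower polarization by freeing the labeled DNA probe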
* = called active by the depositor; . = not tested or not shown.

SMILES	GPR7 antag	NS3 helicase inh	EBNA-1 inh	DNA FID counter	ZTA counter	EBNA-1 inh conf	ZTA counter trip
CCOc1ccc(N(CC(=O)N/N=C(\C)c2cccc(NC(C)=O)c2)S(=O)(=O)c2ccccc2)cc1	-8	-10	53*	-34	-2	10	7
Cc1onc(-c2c(Cl)cccc2Cl)c1C(=O)NC(=S)Nc1sc2c(c1C(N)=O)CCC(C)C2 (stereo unspecified)	-11	5	34*	-2	15	28*	3
Cc1cc(NC(=O)COC(=O)c2oc3c(ccc4ccccc43)c2C)no1	-9	0	50*	-1	17	56*	4
O=C(O)COCC(=O)Nc1cc(C(F)(F)F)cc(C(F)(F)F)c1	-12	-3	-2	0	9	.	.
COc1ccc(NC(=O)c2cc(-c3cc(Cl)ccc3O)n[nH]2)c(OC)c1	2	-4	33*	-9	23	19	3
O=C(Nc1ccc2oc(-c3ccc4ccccc4c3)nc2c1)c1ccc2c(c1)OCCO2	2	5	31*	-1	12	25	9
Nc1cc(N)nc(SCC(=O)NCC2CCCO2)n1 (stereo unspecified)	0	4	3	0	10	.	.
COC(=O)/C=C1/SC(=Nc2ccc(Cl)c(Cl)c2)NC1=O	-8	-2	41*	0	-2	-8	-10
Cn1c(=O)c(C(=O)CSc2nnc(Nc3ccccc3)s2)c(N)n(Cc2ccccc2)c1=O	-2	2	35*	-1	-3	14	4
COc1ccc(-c2ccc(C#N)c(SCC(=O)NCc3ccco3)n2)cc1OC	-2	9	45*	-20	-6	41*	0
CCc1ccc(NC(=O)CCC(=O)Nc2nnc(C(C)C)s2)cc1	-18	11	40*	-18	-2	10	-3
CC(=O)Nc1cccc(OCc2c(F)cccc2Cl)c1	-14	-13	-4	-7	-28	.	.
O=C(c1nn(Cc2ccccc2)c(=O)c2ccccc12)N1CCc2ccccc2C1	8	-7	-5	-7	2	.	.
CCCCN(CC)CCNC(=O)CN1C(=O)COc2ccc(S(=O)(=O)N3CCCC3)cc21	-2	1	77*	5	2	-2	-2
O=C(COC(=O)c1cc(Br)ccc1O)Nc1ccc2c(c1)OCCO2	.	.	49*	.	6	22	1
COc1ccc(-c2csc(N3C(=N)SCC3=O)n2)cc1	2	-1	44*	-3	3	16	-1
O=C(NCCOc1ccccc1F)C1CC(=O)N(c2ccc3c(c2)OCCO3)C1 (stereo unspecified)	.	.	.	.	3	.	.
Cc1ccccc1NC(=S)N=Nc1c(O)n(C)c2ccc(S(=O)(=O)N3CCOCC3)cc12	-1	5	42*	2	-1	15	9
N#Cc1c(-c2cccs2)cc(C2CC2)nc1SCC(N)=O	-1	0	36*	-10	0	31*	3
Cc1ccnc(NC(=O)c2cnc(Cl)c(Cl)c2)c1	-11	4	4	-8	3	.	.
COc1cccc(CNC(=O)c2cc3oc4ccccc4c3n2C)c1OC	1	-11	32*	-16	1	24	-11
Cc1ccc(NC(=O)/C(C#N)=C/c2cn(CC(=O)NCc3ccco3)c3ccccc23)cc1C	2	8	21	4	10	.	.
COc1cc(NS(=O)(=O)c2csc(C(N)=O)c2)cc(OC)c1	-7	-3	-2	-1	10	.	.
CC1(C)CC(=O)C=C(NC2CCCCCCC2)C1	8	0	0	-5	-2	.	.
COc1ccc(/C=C/C(=O)c2c(C)nc3ccccn23)cc1	-7	-9	69*	-6	-7	40*	-1
NC(=O)C1CN(C(=O)c2cccc(S(=O)(=O)N3CCc4ccccc43)c2)c2ccccc2O1 (stereo unspecified)	.	.	.	.	-25	.	.
O=C(N/N=C/c1ccc(O)cc1)c1nc(-c2ccccc2)n(-c2ccccc2)n1	-2	-7	31*	-23	1	31*	-5
O=C(NC1CCCC1)C(c1ccncc1)N(CC1CCCO1)C(=O)Cn1nnc(-c2cccs2)n1 (stereo unspecified)	12	-21	-3	-17	9	.	.
COc1ccc(NS(=O)(=O)c2cc(NC(=O)c3ccc(=O)[nH]c3)ccc2N2CCCC2)cc1	6	1	-1	-24	0	.	.
